Source: ChEMBL document CHEMBL1141347, “Heptaketides from Corynespora sp. inhabiting the cavern beard lichen, Usnea cavernosa: first report of metabolites of an endolichenic fungus” (J Nat Prod, 2007)
The source made the active and inactive calls. The calls are words filed in the database; no cut-off is given here.

Assays:
PC-3M [1] = assay: Inhibition of human PC3M cell migration by wound-healing assay; format: functional, cell-based
MDA-MB-231 [2] = assay: Inhibition of human MDA-MB-231 cell migration by wound-healing assay; format: functional, cell-based
PC-3M [3] = assay: Inhibition of human PC3M cell migration at 5 uM by wound-healing assay; format: functional, cell-based
PC-3M [4] = assay: Effect on cell viability of human PC3M cells at 5 uM by microscopy based assay; format: functional
Method in brief: (§1)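 Cells exposed during wound-healing assay, then stained with a live/dead kit. Live cells fluoresce green from esterase conversion of calcein AM to calcein; ethidium homodimer 1 enters membrane-damaged cells, giving red fluorescence on nucleic acid binding. Imaged by microscopy. Controls: DMSO (background), LY294002 7.5 µM, 0.1% saponin for 10 min (death).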

MDA-MB-231 [5] = assay: Inhibition of human MDA-MB-231 cell migration at 5 uM by wound-healing assay; format: functional, cell-based
[6] = Antiproliferative activity against human PC3M cells after 40 hrs by MTT assay; format: functional, cell-based; conditions: PC-3M
PC-3M [7] = assay: Effect on cell viability of human PC3M cells at 5 uM by flow cytometry; format: functional, cell-based
Method in brief: (§2)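 Cells harvested straight from wound-healing assays by trypsinisation, washed twice with PBS, stained with ViaCount Flex reagent and run on a Guava EasyCyte flow cytometer, with EasyFit analysis separating viable cells from dead cells and debris. DMSO background control, 70% methanol death control, LY294002 control.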

MDA-MB-231 [8] = assay: Effect on cell viability of human MDA-MB-231 cells at 5 uM by flow cytometry; format: functional, cell-based; method in brief: as §2
MDA-MB-231 [9] = assay: Effect on cell viability of human MDA-MB-231 cells at 5 uM by microscopy based assay; format: functional; method in brief: as §1
PC-3M [10] = assay: Inhibition of human PC3M cell migration at 10 uM by wound-healing assay; format: functional, cell-based
Method in brief: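 PC-3M scratch wound-healing migration assay with compound at 10 µM over 40 h. DMSO negative and LY294002 positive controls.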

Q: For `COc1cc(OC)c2c(O)c3c(c(OC(C)=O)c2c1)C[C@](C)(O)OC3`, which Activity (PC-3M [1]) is on record?
A: The Activity was “inactive”.

Q: And the Activity (MDA-MB-231 [2])?
A: Its Activity is “inactive”.

Q: With `COc1cc(OC)c2c(c1)C(=O)C1=C(COC(C)=C1)C2=O` [DEHYDROHERBARIN] as the compound, how does the Activity (PC-3M [3]) read?
A: Its Activity is “Active”.

Q: What about the Activity (PC-3M [4]) of the same compound?
A: Its Activity is “inactive”.

Q: And the Activity (MDA-MB-231 [5])?
A: The Activity was “Active”.

Q: What about the IC25 [6] of the same compound?
A: Its IC25 is 2200 nM.

Q: And the IC50 [6]?
A: Its IC50 is 3500 nM.

Q: What about the Activity (PC-3M [7]) of the same compound?
A: Its Activity is “inactive”.

Q: And the Activity (MDA-MB-231 [8])?
A: The Activity was “inactive”.

Q: And the Activity (MDA-MB-231 [9])?
A: The Activity was “inactive”.

Q: With `COc1cc(OC)c2c(c1)C(=O)C1=C(C2=O)C(O)OC(C)=C1` (configuration not stated) as the compound, how does the Activity (PC-3M [1]) read?
A: Its Activity is “inactive”.

Q: What about the Activity (MDA-MB-231 [2]) of the same compound?
A: The Activity was “inactive”.

Q: Which Activity (PC-3M [1]) does the source give for `COc1cc(OC)c2c(O)c3c(c(OC(C)=O)c2c1)C=C(C)OC3` here?
A: The Activity was “inactive”.

Q: What about the Activity (MDA-MB-231 [2]) of the same compound?
A: The Activity was “inactive”.

Q: For `COc1cc(OC)c2c(c1)C(=O)C1=C(CO[C@@](C)(O)C1)C2=O`, which Activity (PC-3M [10]) is on record?
A: Its Activity is “Active”.

Q: What does the source list for `COc1cc(OC)c2c(OC(C)=O)c3c(c(OC(C)=O)c2c1)C=C(C)OC3`?
A: Activity (PC-3M [1]): inactive; Activity (MDA-MB-231 [2]): inactive
